Screening data: PubChem, The Scripps Research Institute Molecular Screening Center
In the library only some 2.5% were active in any assay of this set; here they are far more common.
TCR-CD3 inh: human TCR-CD3 binding inhibition | 360,000 compounds, 0.37% hits | TAMRA-labeled TCR probe fluorescence, biochemical | inhibition, % at 9.4 µM; in the data active = inhibition above about 19%;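 also: recombinant mutant TCR 2C K166C tagged with TAMRA read by polarization; 0% = receptor in buffer alone and 100% = receptor with positive control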
HTRA1 inhibitor: blocks human HTRA1 serine peptidase | Q92743 | recombinant HTRA1, FP-rhodamine activity-based probe, fluorescence polarization | inhibition, % at 5.96 µM | 340,000 compounds, 0.5% hits | AID 504803; in the data active = inhibition above about 36%;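 also: 0% = enzyme with DMSO and 100% = wells lacking enzyme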
rCAG binder: binds r(CAG) RNA repeats. r(CAG) RNA repeat, TO-PRO-1 dye displacement fluorescence. inhibition, % at 3 µM. 370,000 compounds, 1.3% hits. AID 651821;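 active = inhibition above the plate cutoff, the mean of all test compounds on that plate plus 3 SD, cut at about 35% in these data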;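 also: 0% = DMSO alone and 100% = 100 µM mitoxantrone as full dye displacement; higher means more dye released from RNA so lower well fluorescence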
mABHD4 FP: ABHD4 (mouse) inhibition, primary FP screen. Q8VD66. purified mABHD4, FP-Rh probe fluorescence polarization. inhibition, % at 8.92 µM. 370,000 compounds, 0.54% hits. AID 720543;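 active = inhibition exceeding the mean over every tested compound plus 3 SD, cut at about 30% in these data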;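 also: 0% = plate median of compound wells and 100% = S159A mutant with DMSO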
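Material: mouse ABHD4 enzyme, wild type; Benchmarks: S159A mutant high control, sample median low control; Buffer or medium: HEPES pH 7.0, NaCl, Pluronic buffer; Signal: fluorescence polarization; Read-out: percent inhibition of probe binding, normalized to plate controls; Timing: pre-incubation 45 min, probe exposure 60 min, at 25 °C; Dosing: 8.92 µM, single dose.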
SIAE primary: blocks human sialic acid acetylesterase; 370,000 compounds, 0.69% hits; AID 1053197; inhibition, % at 9.66 µM; Q9HAT2; SIAE FP-Rh probe binding, fluorescence polarization;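 active = inhibition above a cutoff: mean of compounds within the control limits plus 3 SD of those, cut at about 17% in these data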;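 also: 0% = plate median of compound wells and 100% = probe without SIAE protein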
Target sequence (Q9HAT2 whole entry, looked up): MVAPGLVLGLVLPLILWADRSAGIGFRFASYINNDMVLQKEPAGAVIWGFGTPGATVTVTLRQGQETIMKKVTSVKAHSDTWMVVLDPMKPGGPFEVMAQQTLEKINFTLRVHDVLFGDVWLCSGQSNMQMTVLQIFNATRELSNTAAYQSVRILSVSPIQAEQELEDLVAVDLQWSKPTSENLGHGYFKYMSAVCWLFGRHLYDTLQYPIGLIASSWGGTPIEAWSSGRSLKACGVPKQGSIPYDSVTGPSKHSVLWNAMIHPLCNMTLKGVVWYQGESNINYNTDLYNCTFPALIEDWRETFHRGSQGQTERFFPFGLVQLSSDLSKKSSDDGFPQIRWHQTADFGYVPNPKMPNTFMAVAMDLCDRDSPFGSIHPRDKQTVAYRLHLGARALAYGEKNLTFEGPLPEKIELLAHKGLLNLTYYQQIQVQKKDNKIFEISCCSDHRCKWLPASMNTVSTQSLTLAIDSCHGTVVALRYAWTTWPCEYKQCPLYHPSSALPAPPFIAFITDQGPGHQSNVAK
rCAG binder conf: r(CAG) RNA repeat binding, confirmation; inhibition, % at 3 µM; TO-PRO-1 dye displacement fluorescence; shares compounds with rCAG binder; AID 652065; 4,300 compounds, 70% hits;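 active = inhibition above a per-plate cutoff, the mean inhibition of sample wells plus 3 SD, cut at about 35% in these data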;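 also: loss of TO-PRO-1 fluorescence as compound displaces dye from 1x1 AA loop RNA; 0% = DMSO only wells and 100% = 100 µM mitoxantrone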
DNA CAG counter: disrupts DNA CAG TO-PRO-1 complex, flagging rCAG hits; AID 652068; shares compounds with rCAG binder; 4,300 compounds, 94% hits; inhibition, % at 3 µM; d(CAG) DNA oligo TO-PRO-1 dye displacement, fluorescence;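 active = inhibition above its plate's cutoff, the mean test-well inhibition plus 3 SD, cut at about 4.8% in these data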;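 also: 0% = DNA dye mix with DMSO and 100% = 100 µM mitoxantrone; hits displace the dye from DNA and so lower well fluorescence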
Numbers without * were called inactive; x = not tested or not shown.

SMILES	TCR-CD3 inh	HTRA1 inhibitor	rCAG binder	mABHD4 FP	SIAE primary	rCAG binder conf	DNA CAG counter
Cc1ccc(-n2c(SCC(=O)Nc3ccc(N4CCOCC4)cc3)nc3ccccc3c2=O)cc1	-5.5	0.1	9.3	-4.8	1.9	x	x
O=S(=O)(Nc1cccc(S(=O)(=O)N2CCCC2)c1)c1ccc(Cl)cc1	-9.8	11.0	35.8*	-10.7	-5.8	17.6	6.5*
CCOC(=O)C1=C(CC)Nc2ccccc2N/C1=N\S(=O)(=O)c1ccc2ccccc2c1	2.0	-7.9	36.0*	-14.2	-7.2	41.4*	11.7*
CC(C)n1nnnc1SCC(=O)NCc1cccs1	5.8	-6.0	2.1	1.2	5.8	x	x
O=Cc1cn(CCC(=O)O)nc1-c1cccc2ccccc12	-0.5	5.1	-2.4	-2.7	0.7	x	x
COc1cc(NS(=O)(=O)c2ccc(NC(=O)COc3ccc(C)cc3C)cc2)nc(OC)n1	2.4	-11.7	45.1*	0.0	-2.9	46.0*	14.4*
O=C(NCc1ccccn1)C(=O)NCC1OCCCN1S(=O)(=O)c1ccc(F)cc1 (centres undefined)	6.0	7.3	-0.8	0.2	-2.2	x	x
CCc1ccc([C@@H]2CC=C(C(=O)O)[C@H](c3ccc(C(C)(C)C)cc3)N2S(=O)(=O)c2ccc(C)cc2)cc1	-3.9	-128.9	91.7*	7.4	-15.6	85.4*	52.9*
O=C(NCCN1CCOCC1)c1ccccc1Cl	4.8	1.5	-2.0	-1.2	13.4	x	x
CSC(=NS(=O)(=O)c1ccccc1)NNC(=O)c1c(-c2c(Cl)cccc2Cl)noc1C	2.9	x	34.8*	4.0	0.5	24.3	4.3
Cc1cc(C(C)(C)C)cc(S(=O)(=O)Nc2ccc(O)c(C(=O)O)c2)c1C	-3.3	-7.1	56.8*	-16.8	-3.0	23.1	5.3*
CCCc1nc2ccccc2c(=O)n1NC(=O)c1c(O)c2ccccc2n(C)c1=O	4.5	2.7	2.6	1.1	6.0	x	x
Cn1c(CSCc2ccccc2)nnc1SCC(=O)Nc1nccs1	-1.3	-1.4	-4.9	1.6	1.5	x	x
Nc1[nH]n(-c2ccccc2)c(=O)c1N=Nc1ccccc1	3.3	25.1	5.3	26.3	10.6	x	x
COC(=O)c1scc(C)c1NS(=O)(=O)c1ccc(NC(C)=O)cc1	-3.8	1.9	-3.4	3.0	6.4	x	x
CCN(C(=O)C(C)N1C(=O)/C(=C/c2ccco2)SC1=S)C1CCS(=O)(=O)C1 (centres undefined)	2.3	23.4	32.8	20.9	1.9	x	x
Cc1ccc(-n2c(C)cc(/C=C3/C(=N)N4C(c5ccccc5)=CSC4=NC3=O)c2C)cc1	0.5	1.3	3.4	-5.5	2.6	x	x
Cc1ccc(Cl)c(NC(=O)COC(=O)c2nn(C)c(=O)c3ccccc23)c1Cl	-4.4	-0.5	-0.1	0.5	-9.3	x	x
O=C(NN1C(=O)/C(=C/c2cccs2)SC1=S)c1ccncc1	4.4	1.5	7.3	5.9	-0.3	x	x
Cc1cccc(NC(=S)NNC(=O)c2cc3c(s2)CCC(C)C3)c1C (centres undefined)	4.2	-8.2	37.3*	10.2	-1.4	34.9*	11.8*
Cc1nc(CSc2nsc(/C=C/N(C)C)c2C#N)cs1	-19.3	-35.0	56.5*	7.4	2.0	25.4	12.9*
COc1cc(/C=C/C(=O)O)ccc1OS(=O)(=O)c1c(C)c(C)cc(C)c1C	0.5	-28.5	55.8*	-5.3	-2.9	55.6*	15.6*
CC(/C=N/n1c(-c2ccc(Cl)cc2)n[nH]c1=S)=C\c1ccco1	-8.2	-12.2	39.0*	0.0	-4.5	38.6*	11.9*
CC(=O)Nc1ccc(OCc2nnc(-c3ccccc3)o2)cc1	0.7	-3.6	-1.0	1.2	0.4	x	x
